Data published in ChEMBL document CHEMBL1137087, “Discovery of novel 2,8-diazaspiro[4.5]decanes as orally active glycoprotein IIb-IIIa antagonists” (J Med Chem, 2004).
“And” between values parts separate entries of the source, which are not always exact repeats. Equal values may be shown once.

Experiments:
[1] = biological target: Integrin alpha-IIb/beta-3 (Homo sapiens, UniProt P05106+P08514); assay: Tested for inhibition of the binding of fibrinogen to purified human GPIIb-IIIa in a 96-well format (ELISA assay); format: protein-complex assay
Sequence of Integrin alpha-IIb/beta-3 (P05106 27-788 limits assumed): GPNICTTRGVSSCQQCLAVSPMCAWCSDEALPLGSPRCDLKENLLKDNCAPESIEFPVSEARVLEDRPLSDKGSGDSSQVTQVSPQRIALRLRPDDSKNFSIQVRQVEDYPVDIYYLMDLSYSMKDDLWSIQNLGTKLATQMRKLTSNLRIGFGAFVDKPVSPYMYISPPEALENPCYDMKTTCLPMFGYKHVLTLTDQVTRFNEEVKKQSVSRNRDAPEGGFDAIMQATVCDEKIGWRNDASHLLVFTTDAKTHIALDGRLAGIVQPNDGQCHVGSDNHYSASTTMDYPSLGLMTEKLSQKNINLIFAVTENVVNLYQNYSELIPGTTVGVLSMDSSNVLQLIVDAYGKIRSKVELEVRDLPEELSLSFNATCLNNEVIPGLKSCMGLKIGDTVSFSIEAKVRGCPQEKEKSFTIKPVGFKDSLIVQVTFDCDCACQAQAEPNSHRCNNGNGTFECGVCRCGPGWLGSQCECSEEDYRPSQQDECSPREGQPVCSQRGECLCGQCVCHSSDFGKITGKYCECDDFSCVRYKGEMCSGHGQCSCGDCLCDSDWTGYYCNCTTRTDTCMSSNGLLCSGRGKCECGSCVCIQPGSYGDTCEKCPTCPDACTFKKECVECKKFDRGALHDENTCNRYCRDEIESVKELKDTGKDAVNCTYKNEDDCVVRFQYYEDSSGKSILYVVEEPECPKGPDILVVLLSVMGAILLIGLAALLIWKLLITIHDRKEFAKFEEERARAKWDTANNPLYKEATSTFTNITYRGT
Sequence of Integrin alpha-IIb/beta-3 (P08514 32-887 limits assumed): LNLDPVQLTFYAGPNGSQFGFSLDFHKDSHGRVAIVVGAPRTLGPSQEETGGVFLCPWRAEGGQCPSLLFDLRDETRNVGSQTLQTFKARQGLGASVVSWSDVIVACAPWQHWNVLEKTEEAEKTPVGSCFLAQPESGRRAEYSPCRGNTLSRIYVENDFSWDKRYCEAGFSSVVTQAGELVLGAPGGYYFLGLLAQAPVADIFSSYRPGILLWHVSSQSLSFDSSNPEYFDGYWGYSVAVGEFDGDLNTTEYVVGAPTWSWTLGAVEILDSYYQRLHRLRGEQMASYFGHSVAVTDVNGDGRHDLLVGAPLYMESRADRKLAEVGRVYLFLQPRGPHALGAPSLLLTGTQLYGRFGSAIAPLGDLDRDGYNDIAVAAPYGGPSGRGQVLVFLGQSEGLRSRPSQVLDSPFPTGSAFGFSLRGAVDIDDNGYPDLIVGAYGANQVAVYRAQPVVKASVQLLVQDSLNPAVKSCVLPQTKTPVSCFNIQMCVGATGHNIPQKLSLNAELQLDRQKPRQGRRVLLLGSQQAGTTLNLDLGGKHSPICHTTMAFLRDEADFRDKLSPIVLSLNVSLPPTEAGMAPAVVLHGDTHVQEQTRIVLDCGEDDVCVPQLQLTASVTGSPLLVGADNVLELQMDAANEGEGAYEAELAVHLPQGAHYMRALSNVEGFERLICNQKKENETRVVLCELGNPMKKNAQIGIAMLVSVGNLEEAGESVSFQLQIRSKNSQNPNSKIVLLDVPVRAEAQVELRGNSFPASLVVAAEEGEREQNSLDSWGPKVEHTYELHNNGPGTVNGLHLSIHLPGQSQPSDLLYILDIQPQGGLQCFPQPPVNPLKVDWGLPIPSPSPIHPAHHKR
Sequence of Integrin alpha-IIb/beta-3 (P08514 891-1039 limits assumed): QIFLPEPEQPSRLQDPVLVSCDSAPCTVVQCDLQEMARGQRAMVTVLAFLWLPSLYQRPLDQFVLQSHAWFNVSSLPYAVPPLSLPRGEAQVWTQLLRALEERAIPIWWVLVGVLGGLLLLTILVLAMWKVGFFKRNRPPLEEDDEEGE
In short: (§1)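 Purified GPIIb-IIIa or vitronectin receptor, 0.5 μg/well, coated overnight at 4 °C, BSA-blocked. Compound plus 10 nM biotinylated ligand added in triplicate, 2 h at room temperature, pH 7.4 Tris with CaCl2 and BSA.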

Integrin alpha-V/beta-3 = Integrin alpha-V/beta-3 (Homo sapiens, UniProt P05106+P06756); assay: Inhibition of vitronectin binding to Vitronectin receptor (alpha V beta 3); format: protein-complex assay
Sequence of Integrin alpha-V/beta-3 (P05106 27-788 limits assumed): as the sequence (P05106 27-788 limits assumed) above
Sequence of Integrin alpha-V/beta-3 (P06756 31-889 limits assumed): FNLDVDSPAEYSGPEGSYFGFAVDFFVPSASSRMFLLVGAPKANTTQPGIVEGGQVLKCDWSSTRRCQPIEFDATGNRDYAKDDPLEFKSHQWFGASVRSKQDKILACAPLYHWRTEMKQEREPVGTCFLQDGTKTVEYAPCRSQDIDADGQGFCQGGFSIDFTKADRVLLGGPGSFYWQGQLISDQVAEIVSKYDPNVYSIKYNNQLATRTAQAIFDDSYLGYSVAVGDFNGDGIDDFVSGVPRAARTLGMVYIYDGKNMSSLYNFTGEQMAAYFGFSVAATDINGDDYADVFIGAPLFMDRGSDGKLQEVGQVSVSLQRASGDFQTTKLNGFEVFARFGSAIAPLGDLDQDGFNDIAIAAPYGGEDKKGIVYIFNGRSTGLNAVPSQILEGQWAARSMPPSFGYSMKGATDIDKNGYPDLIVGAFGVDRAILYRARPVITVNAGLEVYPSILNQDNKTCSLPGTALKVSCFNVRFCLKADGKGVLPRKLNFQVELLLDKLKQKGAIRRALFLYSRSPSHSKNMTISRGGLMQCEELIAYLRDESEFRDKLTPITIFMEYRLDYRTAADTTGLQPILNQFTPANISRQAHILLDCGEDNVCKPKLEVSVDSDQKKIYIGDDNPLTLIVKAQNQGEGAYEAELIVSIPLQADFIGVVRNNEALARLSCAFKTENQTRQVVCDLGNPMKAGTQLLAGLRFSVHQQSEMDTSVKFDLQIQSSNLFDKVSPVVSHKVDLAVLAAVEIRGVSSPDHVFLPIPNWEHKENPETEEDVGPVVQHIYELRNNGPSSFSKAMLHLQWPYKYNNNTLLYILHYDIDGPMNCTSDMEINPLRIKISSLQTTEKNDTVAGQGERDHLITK
Sequence of Integrin alpha-V/beta-3 (P06756 891-1048 limits assumed): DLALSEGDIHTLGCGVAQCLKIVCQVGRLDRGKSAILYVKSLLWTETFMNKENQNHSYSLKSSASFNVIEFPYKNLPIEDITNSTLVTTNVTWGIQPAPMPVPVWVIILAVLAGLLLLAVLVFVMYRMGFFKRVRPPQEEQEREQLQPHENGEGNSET
In short: as §1, with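 “BSA. Detected by anti-biotin alkaline phosphatase conjugate, read at 405 nm; BSA-well binding subtracted; IC50 from three experiments.” for “BSA.”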

[2] = (§2) Area under curve was determined after oral administration in rats; format: ADME, organism-based; set-up: concentration or dose not given beside the values; conditions: rat, in vivo
In short: (§3)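 Sprague Dawley rats instrumented 2 days before, conscious; prodrug in water given orally and free acid in 50% PEG-300 intravenously, 1 mg/kg each, six rats per group. Serial blood sampling on EDTA or citrate; plasma deproteinized with acetonitrile plus internal standard, filtered. AUC, Cmax and t1/2β from mean concentration–time curves; F = oral AUC / iv AUC.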

[3] = Clearance of the drug was measured in cynomolgus; format: ADME; conditions: cercopithecidae, in vivo; read-out: CI
In short: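 Fasted, chair-restrained cynomolgus monkeys. Active acid given as a 15 min iv infusion in 50% PEG-300 diluted with plasmalyte; prodrug given a week later in water by nasogastric tube to the same animals. EDTA plasma sampled over 0–48 h and assayed by LC/MS/MS. t1/2β taken from the terminal log-linear phase; Vz = dose/(AUCINF·λz); F corrected for molecular weight and dose.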

Canis familiaris = organism: Canis familiaris; assay: Clearance of the drug was measured in the plasma of dog; format: ADME, organism-based, Canis lupus familiaris; conditions: in vivo
In short: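 Fasted male beagle dogs (n = 4): prodrug at 1 mg/kg orally, active drug intravenously. Plasma drug measured by LC/MS/MS. t1/2β from the linear portion of the log concentration–time curve; Vz = dose/(AUCINF·λz); F corrected for molecular weight and dose differences.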

[4] = Inhibition of Human umbilical vein endothelial cells (HUVEC) adhesion to fibronectin; format: cell-based
[5] = Inhibition of Human umbilical vein endothelial cells (HUVEC) adhesion to vitronectin; format: cell-based
[6] = Inhibition of Human umbilical vein endothelial cells (HUVEC) adhesion to Vitronectin; format: cell-based
Rattus norvegicus = organism: Rattus norvegicus; assay: Bioavailability in rat; format: ADME, organism-based; conditions: in vivo; in short: as §3
Mus musculus [7] = assay: Compound was tested for bleeding time in mice at a dose of 50 mg/kg vs DMSO (vehicle); format: functional
In short: (§4)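 Anesthetized female C57/bl mice given an iv tail-vein bolus in 10% DMSO in water (~150 μL); vehicle controls received DMSO. Tail transected 2 mm from the tip and immersed in 37 °C normal saline. Bleeding time recorded to cessation of flow by visual inspection, up to 900 s.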

Mus musculus [8] = assay: Compound was tested for bleeding time in mice at a dose of 100 mg/kg vs DMSO (vehicle); format: functional; in short: as §4
Mus musculus [9] = assay: Compound was tested for bleeding time in mice at a dose of 10 mg/kg vs DMSO (vehicle); format: functional; in short: as §4
Mus musculus [10] = assay: Compound was tested for bleeding time in mice at a dose of 40 mg/kg vs DMSO (vehicle); format: functional; in short: as §4
[11] = as §2; format: ADME, organism-based; conditions: rat, in vivo; in short: as §3

Row | Structure (SMILES) | IC50 [1] | other results
1 | N=C(N)c1ccc(N2CC3(CCN(C(=O)CC(=O)O)CC3)CC2=O)cc1 | 25000 nM | –
2 | N=C(N)c1ccc(N2CCC3(CCN(C(=O)CC(CC(=O)O)c4ccccc4)CC3)C2=O)cc1 (centres undefined) | 90 nM | –
3 | C[C@H](CC(=O)O)NC(=O)N1CCC2(CC1)CCN(c1ccc(C(=N)N)cc1)C2=O | 5 nM | –
4 | N=C(N)c1ccc(N2CCC3(CCN(C(=O)CCC(=O)O)CC3)C2=O)cc1 | 5600 nM | –
5 | N=C(N)c1ccc(N2CC3(CCN(C(=O)CCCC(=O)O)CC3)NC2=O)cc1 | 751 nM | –
6 | C[C@H](CC(=O)O)CC(=O)N1CCC2(CC1)CCN(c1ccc(C(=N)N)cc1)C2=O | 5 nM | –
7 | CCOC(=O)CCNC(=O)N[C@H]1CCN(c2ccc(C(=N)N)cc2)C1=O [ORBOFIBAN] | 2.38 nM | –
8 | CCOC(=O)CCNC(=O)N1CCC2(CC1)C(=O)N(c1ccc(C(=N)NO)cc1)C(=O)N2C | – | AUC [2]: 60 ng·h/mL
9 | CCOC(=O)CCCC(=O)N1CCC2(CC1)CCN(c1ccc(C(=N)NO)cc1)C2=O | – | clearance [3]: 6.51 mL/min/kg; AUC [2]: 501 ng·h/mL; CI (Canis familiaris): 6.44 mL/min/kg
10 | CN1C(=O)N(c2ccc(C(=N)N)cc2)CC12CCN(C(=O)CC(CC(=O)O)c1ccccc1)CC2 (centres undefined) | 20 nM | –
11 | CC(CC(=O)O)NC(=O)N1CCC2(CC1)CCN(c1ccc(C(=N)N)cc1)C2=O (centres undefined) | 4 nM | –
12 | CCOC(=O)COC1CCN(C(=O)[C@H](C)NC(=O)c2ccc(/C(N)=N/O)cc2)CC1 [SIBRAFIBAN] | 1.14 nM | IC50 [4]: > 50000 nM; IC50 [5]: > 50000 nM; IC50 (Integrin alpha-V/beta-3): > 50000 nM
13 | CCOC(=O)CCNC(=O)N1CCC2(CC1)CC(=O)N(c1ccc(C(=N)NO)cc1)C2 | – | AUC [2]: 95.6 ng·h/mL
14 | N=C(N)c1ccc(N2CCC3(CCN(CCCCC(=O)O)CC3)C2=O)cc1 | 7800 nM | –
15 | Cc1noc(C)c1S(=O)(=O)N[C@@H](CCC(=O)N1CCC2(CC1)C(=O)N(c1ccc(C(=N)N)cc1)C(=O)N2C)C(=O)O | 16 nM | –
16 | N=C(N)c1ccc(N2CCC3(CCN(C(=O)CCCC(=O)O)CC3)C2=O)cc1 | 4 nM | IC50 [4]: > 50000 nM; IC50 [6]: > 50000 nM; IC50 (Integrin alpha-V/beta-3): > 50000 nM
17 | Cc1ccc(S(=O)(=O)N[C@@H](CNC(=O)N2CCC3(CC2)C(=O)N(c2ccc(C(=N)N)cc2)C(=O)N3C)C(=O)O)cc1 | 2 nM | –
18 | CCOC(=O)COCC(=O)N1CCC2(CC1)CCN(c1ccc(C(=N)NO)cc1)C2=O | – | clearance [3]: 2.7 mL/min/kg; AUC [2]: 651 ng·h/mL; CI (Canis familiaris): 3.28 mL/min/kg
19 | N=C(N)c1ccc(N2CC3(CCN(C(=O)NCCC(=O)O)CC3)CC2=O)cc1 | 350 nM | –
20 | N=C(N)c1ccc(N2CCC3(CCN(C(=O)COCC(=O)O)CC3)C2=O)cc1 | 17 nM | IC50 (Integrin alpha-V/beta-3): > 50000 nM
21 | CCOC(=O)CCNC(=O)N1CCC2(CC1)CN(c1ccc(C(=N)NO)cc1)C(=O)N2C | – | AUC [2]: 24 ng·h/mL
22 | CCCCOC(=O)N[C@@H](CCC(=O)N1CCC2(CC1)CCN(c1ccc(C(=N)NO)cc1)C2=O)C(=O)OCC | – | AUC [2]: 184 ng·h/mL
23 | CN1C(=O)N(c2ccc(C(=N)N)cc2)CC12CCN(C(=O)NCCC(=O)O)CC2 | 400 nM | –
24 | N=C(N)c1ccc(N2CC3(CCN(C(=O)CCCC(=O)O)CC3)CC2=O)cc1 | 650 nM | –
25 | CCCCOC(=O)N[C@@H](CCC(=O)N1CCC2(CC1)C(=O)N(c1ccc(C(=N)NO)cc1)C(=O)N2C)C(=O)OCC | – | F (Rattus norvegicus): Not detected
26 | CN1C(=O)N(c2ccc(C(=N)N)cc2)C(=O)C12CCN(C(=O)CCCC(=O)O)CC2 | 100 nM | –
27 | CCCCOC(=O)N[C@@H](CCC(=O)N1CCC2(CC1)CC(=O)N(c1ccc(C(=N)N)cc1)C2=O)C(=O)O | 30 nM | –
28 | CCOC(=O)CC(CC(=O)N1CCC2(CC1)CCN(c1ccc(C(=N)NO)cc1)C2=O)c1ccccc1 (centres undefined) | – | AUC [2]: 7.9 ng·h/mL
29 | CCOC(=O)CCNC(=O)N1CCC2(CC1)CCN(c1ccc(C(=N)NO)cc1)C2=O | – | clearance [3]: 5.12 mL/min/kg; CI (Canis familiaris): 8.43 mL/min/kg; AUC [11]: 565 ng·h/mL

Further lines, with some results ahead:

Row | IC50 [1] | Structure (SMILES) | other results
30 | 4 nM and 3.9 nM | N=C(N)c1ccc(N2CCC3(CCN(C(=O)NCCC(=O)O)CC3)C2=O)cc1 | IC50 (Integrin alpha-V/beta-3): > 50000 nM
31 | 5 nM | CCCCOC(=O)N[C@@H](CCC(=O)N1CCC2(CC1)CCN(c1ccc(C(=N)N)cc1)C2=O)C(=O)O | –
32 | 1020 nM | CN1C(=O)N(c2ccc(C(=N)N)cc2)CC12CCN(C(=O)CCCC(=O)O)CC2 | –
33 | 50 nM | CN1C(=O)N(c2ccc(C(=N)N)cc2)C(=O)C12CCN(C(=O)NC(CC(=O)O)c1ccccc1)CC2 (centres undefined) | –
34 | 4 nM | C[C@@H](CC(=O)O)CC(=O)N1CCC2(CC1)CCN(c1ccc(C(=N)N)cc1)C2=O | –
35 | 7300 nM | N=C(N)c1ccc(N2CC3(CCN(C(=O)CCCCC(=O)O)CC3)CC2=O)cc1 | –
36 | 4180 nM | NC(=NN1CCOCC1)c1ccc(N2CCC3(CCN(C(=O)CCCC(=O)O)CC3)C2=O)cc1 | –
37 | 32 nM | CN1C(=O)N(c2ccc(C(=N)N)cc2)C(=O)C12CCN(C(=O)CC(CC(=O)O)c1ccccc1)CC2 (centres undefined) | –
38 | 841 nM | CCNC(=N)c1ccc(N2CCC3(CCN(C(=O)CCCC(=O)O)CC3)C2=O)cc1 | –
39 | 329 nM | N=C(N)c1ccc(N2C(=O)NC3(CCN(C(=O)NCCC(=O)O)CC3)C2=O)cc1 | –
40 | 410 nM | N=C(N)c1ccc(N2C(=O)CC3(CCN(C(=O)NCCC(=O)O)CC3)C2=O)cc1 | –
41 | 5 nM | Cc1noc(C)c1S(=O)(=O)N[C@@H](CCC(=O)N1CCC2(CC1)CCN(c1ccc(C(=N)N)cc1)C2=O)C(=O)O | Bleeding time (Mus musculus [7]): 562.5 s; Bleeding time (Mus musculus [8]): 890.6 s; Bleeding time (Mus musculus [9]): 96.7 s; Bleeding time (Mus musculus [10]): 196.5 s
42 | 10500 nM | N=C(N)c1ccc(N2CC3(CCN(C(=O)CCC(=O)O)CC3)CC2=O)cc1 | –
43 | 430 nM | N=C(N)c1ccc(N2C(=O)CC3(CCN(C(=O)CCCC(=O)O)CC3)C2=O)cc1 | –
44 | 15800 nM | N=C(N)c1ccc(N2CCC3(CCN(C(=O)CC(=O)O)CC3)C2=O)cc1 | –
45 | 21 nM | N=C(N)c1ccc(N2C(=O)NC3(CCN(C(=O)CCCC(=O)O)CC3)C2=O)cc1 | –
46 | 15000 nM | CC(C)(COC(=O)N1CCC2(CC1)CC(=O)N(c1ccc(C(=N)N)cc1)C2)C(=O)O | –
